Converted amounts (≈) assume the structure as drawn.
Tests used:
[Candida] sake = Anticandida activity against Candida sake clinical isolate assessed as growth inhibition after 24 hrs by broth microdilution method; assay type: functional; conditions: Fermentozyma sake
Summary of the method: (§1)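 Clinical Candida isolates subcultured for purity and optimal growth before testing; compounds dissolved in DMSO. Broth microdilution per NCCLS in Sabouraud dextrose broth, serial dilutions, inoculum about 10³/mL, with growth control and medium-only control; 24 h incubation at 37 °C. MIC is the lowest concentration giving complete visible inhibition.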

Candida parapsilosis = assay: Anticandida activity against Candida parapsilosis clinical isolate assessed as growth inhibition after 24 hrs by broth microdilution method; assay type: functional; conditions: Lodderomyces parapsilosis; summary of the method: as §1
Pichia kudriavzevii = assay: Anticandida activity against Candida krusei clinical isolate assessed as growth inhibition after 24 hrs by broth microdilution method; assay type: functional; summary of the method: as §1
Candida tropicalis = assay: Anticandida activity against Candida tropicalis clinical isolate assessed as growth inhibition after 24 hrs by broth microdilution method; assay type: functional; summary of the method: as §1
Nakaseomyces glabratus = assay: Anticandida activity against Candida glabrata clinical isolate assessed as growth inhibition after 24 hrs by broth microdilution method; assay type: functional; summary of the method: as §1
Candida albicans = assay: Anticandida activity against Candida albicans clinical isolate assessed as growth inhibition after 24 hrs by broth microdilution method; assay type: functional; summary of the method: as §1
Klebsiella oxytoca = assay: Antibacterial activity against Klebsiella oxytoca assessed as growth inhibition after 18 to 22 hrs by broth microdilution method; assay type: functional
Summary of the method: (§2)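 Bacterial isolates subcultured for purity, identified conventionally. Broth microdilution per NCCLS in Mueller-Hinton II broth; plates with growth control (no compound) and medium-only control, incubated 18-22 h at 35 °C. MIC taken as lowest concentration giving complete growth inhibition by unaided eye.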

Proteus mirabilis = assay: Antibacterial activity against Proteus mirabilis assessed as growth inhibition after 18 to 22 hrs by broth microdilution method; assay type: functional; summary of the method: as §2
Enterobacter sp. = assay: Antibacterial activity against Enterobacter spp. assessed as growth inhibition after 18 to 22 hrs by broth microdilution method; assay type: functional; summary of the method: as §2
Escherichia coli = assay: Antibacterial activity against Escherichia coli assessed as growth inhibition after 18 to 22 hrs by broth microdilution method; assay type: functional; summary of the method: as §2
Enterococcus faecalis = assay: Antibacterial activity against […] assessed as growth inhibition after 18 to 22 hrs by broth microdilution method; assay type: functional; summary of the method: as §2
Staphylococcus warneri = assay: Antibacterial activity against Staphylococcus warneri assessed as growth inhibition after 18 to 22 hrs by broth microdilution method; assay type: functional; summary of the method: as §2
Staphylococcus aureus = assay: Antibacterial activity against Staphylococcus aureus assessed as growth inhibition after 18 to 22 hrs by broth microdilution method; assay type: functional; summary of the method: as §2
[1] = system: Streptococcus alpha-hemolyticus; assay: Antibacterial activity against Streptococcus alpha-hemolyticus assessed as growth inhibition after 18 to 22 hrs by broth microdilution method

SMILES | MIC ([Candida] sake) [µg/mL] | MIC (Candida parapsilosis) [µg/mL] | MIC (Pichia kudriavzevii) [µg/mL] | MIC (Candida tropicalis) [µg/mL] | MIC (Nakaseomyces glabratus) [µg/mL] | MIC (Candida albicans) [µg/mL] | MIC (Klebsiella oxytoca) [µg/mL] | MIC (Proteus mirabilis) [µg/mL] | MIC (Enterobacter sp.) [µg/mL] | MIC (Escherichia coli) [µg/mL] | MIC (Enterococcus faecalis) [µg/mL] | MIC (Staphylococcus warneri) [µg/mL] | MIC (Staphylococcus aureus) [µg/mL] | MIC [1] [µg/mL]
CCCCCC/C(C)=N/Nc1nc(-c2ccc(OC)cc2OC)cs1 | 256 (≈ 708 µM) | 256 (≈ 708 µM) | 256 (≈ 708 µM) | 256 (≈ 708 µM) | 64 (≈ 177 µM) | 64 (≈ 177 µM) | > 256 | > 256 | > 256 | > 256 | > 256 | > 256 | > 256 | > 256
C/C(CC(C)C)=N\Nc1nc(-c2ccc(Cl)cc2Cl)cs1 | 256 (≈ 748 µM) | 256 (≈ 748 µM) | 256 (≈ 748 µM) | 256 (≈ 748 µM) | 128 (≈ 374 µM) | 256 (≈ 748 µM) | > 256 | > 256 | > 256 | > 256 | > 256 | > 256 | > 256 | > 256
CCC/C(C)=N/Nc1nc(-c2ccc(Cl)cc2Cl)cs1 | 256 (≈ 780 µM) | 256 (≈ 780 µM) | 256 (≈ 780 µM) | 4 (≈ 12.2 µM) | 2 (≈ 6.09 µM) | 2 (≈ 6.09 µM) | > 256 | > 256 | > 256 | > 256 | > 256 | > 256 | > 256 | > 256
CCCCC/C(C)=N/Nc1nc(-c2ccc(C)cc2)cs1 | 8 (≈ 26.5 µM) | 8 (≈ 26.5 µM) | 8 (≈ 26.5 µM) | 4 (≈ 13.3 µM) | 2 (≈ 6.63 µM) | 0.5 (≈ 1.66 µM) | > 256 | > 256 | > 256 | > 256 | > 256 | > 256 | > 256 | > 256
CC(C)(O/N=C(\C(=O)N[C@@H]1C(=O)N2C(C(=O)[O-])=C(C[n+]3ccccc3)CS[C@H]12)c1csc(N)n1)C(=O)O [CEFTAZIDIME] |  |  |  |  |  |  | 8 (≈ 14.6 µM) | 8 (≈ 14.6 µM) | 8 (≈ 14.6 µM) | 4 (≈ 7.32 µM) | 4 (≈ 7.32 µM) | 4 (≈ 7.32 µM) | 2 (≈ 3.66 µM) | 4 (≈ 7.32 µM)
CCCCCC/C(C)=N/Nc1nc(-c2ccc(Cl)cc2Cl)cs1 | 32 (≈ 86.4 µM) | 32 (≈ 86.4 µM) | 4 (≈ 10.8 µM) | 4 (≈ 10.8 µM) | 4 (≈ 10.8 µM) | 2 (≈ 5.4 µM) | > 256 | > 256 | > 256 | > 256 | > 256 | > 256 | > 256 | > 256
CCCC/C(CC)=N/Nc1nc(-c2ccc(OC)cc2OC)cs1 | 256 (≈ 737 µM) | 256 (≈ 737 µM) | 256 (≈ 737 µM) | 256 (≈ 737 µM) | 128 (≈ 368 µM) | 128 (≈ 368 µM) | > 256 | > 256 | > 256 | > 256 | > 256 | > 256 | > 256 | > 256
COc1ccc(-c2csc(NN=C(C)C)n2)c(OC)c1 | 256 (≈ 879 µM) | 256 (≈ 879 µM) | 256 (≈ 879 µM) | 256 (≈ 879 µM) | 128 (≈ 439 µM) | 128 (≈ 439 µM) | > 256 | > 256 | > 256 | > 256 | > 256 | > 256 | > 256 | > 256
COc1ccc(-c2csc(NN=C3CCCCCCC3)n2)c(OC)c1 | 256 (≈ 712 µM) | 256 (≈ 712 µM) | 256 (≈ 712 µM) | 256 (≈ 712 µM) | 256 (≈ 712 µM) | 64 (≈ 178 µM) | > 256 | > 256 | > 256 | > 256 | > 256 | > 256 | > 256 | > 256
CCCCCC/C(C)=N/Nc1nc(-c2ccc(OC)cc2)cs1 | 16 (≈ 48.3 µM) | 16 (≈ 48.3 µM) | 16 (≈ 48.3 µM) | 32 (≈ 96.5 µM) | 8 (≈ 24.1 µM) | 8 (≈ 24.1 µM) | > 256 | > 256 | > 256 | > 256 | > 256 | > 256 | > 256 | > 256
OC(Cn1cncn1)(Cn1cncn1)c1ccc(F)cc1F [FLUCONAZOLE] | 4 (≈ 13.1 µM) | 4 (≈ 13.1 µM) | 4 (≈ 13.1 µM) | 4 (≈ 13.1 µM) | 4 (≈ 13.1 µM) | 4 (≈ 13.1 µM) |  |  |  |  |  |  |  | 
CC/C(C)=N/Nc1nc(-c2ccc(Cl)cc2Cl)cs1 | 8 (≈ 25.5 µM) | 8 (≈ 25.5 µM) | 8 (≈ 25.5 µM) | 4 (≈ 12.7 µM) | 4 (≈ 12.7 µM) | 2 (≈ 6.36 µM) | > 256 | > 256 | > 256 | > 256 | > 256 | > 256 | > 256 | > 256
C=CCC/C(C)=N/Nc1nc(-c2ccc(OC)cc2OC)cs1 | 256 (≈ 772 µM) | 256 (≈ 772 µM) | 256 (≈ 772 µM) | 256 (≈ 772 µM) | 128 (≈ 386 µM) | 64 (≈ 193 µM) | > 256 | > 256 | > 256 | > 256 | > 256 | > 256 | > 256 | > 256
CCC/C(C)=N/Nc1nc(-c2ccc(OC)cc2OC)cs1 | 256 (≈ 801 µM) | 256 (≈ 801 µM) | 256 (≈ 801 µM) | 256 (≈ 801 µM) | 128 (≈ 401 µM) | 128 (≈ 401 µM) | > 256 | > 256 | > 256 | > 256 | > 256 | > 256 | > 256 | > 256
COc1ccc(-c2csc(N/N=C(\C)CC(C)C)n2)c(OC)c1 | 256 (≈ 768 µM) | 256 (≈ 768 µM) | 256 (≈ 768 µM) | 256 (≈ 768 µM) | 128 (≈ 384 µM) | 128 (≈ 384 µM) | > 256 | > 256 | > 256 | > 256 | > 256 | > 256 | > 256 | > 256
CCC(CC)=NNc1nc(-c2ccc(OC)cc2)cs1 | 256 (≈ 885 µM) | 256 (≈ 885 µM) | 256 (≈ 885 µM) | 64 (≈ 221 µM) | 32 (≈ 111 µM) | 16 (≈ 55.3 µM) | > 256 | > 256 | > 256 | > 256 | > 256 | > 256 | > 256 | > 256
CC/C(C)=N/Nc1nc(-c2ccc(OC)cc2OC)cs1 | 256 (≈ 838 µM) | 256 (≈ 838 µM) | 256 (≈ 838 µM) | 256 (≈ 838 µM) | 128 (≈ 419 µM) | 64 (≈ 210 µM) | > 256 | > 256 | > 256 | > 256 | > 256 | > 256 | > 256 | > 256
CCCCC/C(C)=N/Nc1nc(-c2ccc(Cl)cc2Cl)cs1 | 16 (≈ 44.9 µM) | 16 (≈ 44.9 µM) | 4 (≈ 11.2 µM) | 4 (≈ 11.2 µM) | 2 (≈ 5.61 µM) | 2 (≈ 5.61 µM) | > 256 | > 256 | > 256 | > 256 | > 256 | > 256 | > 256 | > 256
COc1ccc(-c2csc(N/N=C(\C)CC(C)C)n2)cc1 | 16 (≈ 52.7 µM) | 16 (≈ 52.7 µM) | 16 (≈ 52.7 µM) | 16 (≈ 52.7 µM) | 8 (≈ 26.4 µM) | 4 (≈ 13.2 µM) | > 256 | > 256 | > 256 | > 256 | > 256 | > 256 | > 256 | > 256
C=CCC/C(C)=N/Nc1nc(-c2ccc(Cl)cc2Cl)cs1 | 256 (≈ 752 µM) | 256 (≈ 752 µM) | 8 (≈ 23.5 µM) | 8 (≈ 23.5 µM) | 4 (≈ 11.8 µM) | 2 (≈ 5.88 µM) | > 256 | > 256 | > 256 | > 256 | > 256 | > 256 | > 256 | > 256
COc1ccc(-c2csc(NN=C3CCCCCCC3)n2)cc1 | 16 (≈ 48.6 µM) | 16 (≈ 48.6 µM) | 16 (≈ 48.6 µM) | 16 (≈ 48.6 µM) | 4 (≈ 12.1 µM) | 2 (≈ 6.07 µM) | > 256 | > 256 | > 256 | > 256 | > 256 | > 256 | > 256 | > 256
CCC(CC)=NNc1nc(-c2ccc(Cl)cc2Cl)cs1 | 256 (≈ 780 µM) | 256 (≈ 780 µM) | 256 (≈ 780 µM) | 4 (≈ 12.2 µM) | 4 (≈ 12.2 µM) | 0.5 (≈ 1.52 µM) | > 256 | > 256 | > 256 | > 256 | > 256 | > 256 | > 256 | > 256
COC1=CC(=O)C[C@@H](C)[C@]12Oc1c(Cl)c(OC)cc(OC)c1C2=O [GRISEOFULVIN] | 8 (≈ 22.7 µM) | 8 (≈ 22.7 µM) | 8 (≈ 22.7 µM) | 8 (≈ 22.7 µM) | 4 (≈ 11.3 µM) | 4 (≈ 11.3 µM) |  |  |  |  |  |  |  | 
